Measurements as given in the EternaBench riboswitch data.

System: MS2 coat protein
Assay: apparent Kd, MS2 coat protein; higher = weaker binding; RNA-MaP array; FMN 200 µM where present
In short: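 The titrant was SNAP-549-labelled MS2 coat protein, run from 0.7 or 1.5 nM in doubling steps to 3 µM. It was applied to designs transcribed by stalled E. coli RNA polymerase on Illumina sequencing-chip clusters, without ligand first and then with constant ligand, in 100 mM Tris-HCl pH 7.5, 80 mM KCl, 4 mM MgCl2, BSA, DTT, yeast tRNA and Tween-20. The apparent Kd is the median of filtered per-cluster binding-curve fits, with green signal normalised to red-channel RNA signal and control-cluster median Fmax.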

[1] = designed as: OFF switch for flavin mononucleotide, no ligand
[2] = ligand present: flavin mononucleotide, designed as: OFF switch for flavin mononucleotide
[3] = designed as: ON switch for flavin mononucleotide, no ligand
[4] = ligand present: flavin mononucleotide, designed as: ON switch for flavin mononucleotide

Sequence	apparent Kd [1] [nM]	apparent Kd [2] [nM]	apparent Kd [3] [nM]	apparent Kd [4] [nM]
GUGUACAGAGGAUAUAUAUGAGCAUGGAAACAUGCAAGAUCACAUGAGGAUCACCCAUGUAGAAGGCUGUACAC	88.4	541	–	–
UUUAUAUAGUAAGGAUAUGUAUUAAUUUUAUAGACAGAAGGUACUGACAUGAGGAUCACCCAUGUUUUAGUGUGGGCAUGUAGU	358	549	–	–
CGCUGCCACGCAGGAUAUGCAUUGGAUUACAAUGCAGAAGGGCGAUUACAUGAGGAUCACCCAUGUGUUGGCAGUGAAGAAGAG	–	–	1490	83.4
GUCAUCAUAUGAGGAUAUGACACCGAAACGGUGUCAGAAGGCAUGUCGAUAGACAUGAGGAUCACCCAUGUUUACAUGAUGACA	–	–	84.3	19.7
GUACAGUAGUGAGGAUAUACGAGAUCGAUAGAUCGGCGAUCCAUUUAUACAUGAGGAUCACCCAUGUAGAAGGCACUUCUGUAC	5.73	61.7	–	–
CCACGGUAUGUAGGAUAUGCAUAGCAUUGCUAUGCAGAAGGACAUGAGGAUCACCCAUGUAUGUAUUCCAUACUAAUCCCGUGG	5.5	5.69	–	–
GCCAUCAUAUGAGGAUAUGACACCGAAACGGUGUCAGAAGGCAUGUCGAUAGACAUGAGGAUCACCCAUGUUUACAUGAUGGCA	–	–	91.5	20.7
AGGUAACAUGAGGAUCACCCAUGUCAGGAUAUCAGUAAGAUGAGUAUAGAAGAGAGUAUGAGAAGGGACUAUAU	31	25.6	–	–
GCACUGACAGGAUAUACAUGAGGAUCACCCAUGUGACCCUUACAGUACUCGCGUACUGGUAGAAGGGUCUGUGC	–	140	–	–
CUUCGACAUGAGGAUCACCCAUGUCAGGAUAUUGUGUAUCGGGUUUUUUACGGAAAGGCGAGAAGGGAUGUGUG	27.6	22.3	–	–
ACGGCUAACCCAGUUUGAAUCUCAAGAAGGGUACACUGGGCAAGGUACAUGAGGAUCACCCAUGUACAGGAUAUUGAGAUGAGA	48.4	74	–	–
GCCUUAUCUGUCAGGAUAUACAAUAAUUUUUUUUUGUAGAAGGGACAUGAGGAUCACCCAUGUACAUUACAUUG	40	201	–	–
AAGAGUGCAGGAUAUACUUGGUAGGGUAAGAUGAGUGAGUGACAUGAGGAUCACCCAUGUAGAAGGGCAGAGAG	121	132	–	–
AGAUGGUGAUGUUAUCUUCGUCGGACAUGAGGAUCACCCAUGUAGGAUAUGCUACUAAAAUAGUAGCAGAAGGACAUGUAUCUU	104	1030	–	–
CCAGCGUGUGUGAGGAUAUGCUGGUCCUUGGAUCAGCAGAAGGCACAUGAGGAUCACCCAUGUGAGGACGUUGG	22.4	94.5	–	–
ACCUUACAUGAGGAUCACCCAUGUCAGGAUAUCUCGGGCGGCUGAGGACCAGCCGCCCAGAGAAGGGACGAGGA	14.7	15.3	–	–
GACACCGUGUAGAAGGACCAGUGCGCUACUAUGGUAGGAUAUACAUGAGGAUCACCCAUGUGACGGCUUUCGGUGGGAGCAGUG	10.9	19.8	–	–
GUCAGCUCGUGAGGAUAUACAACACUGCUUCGGCAGUGUAUUAAGCUCACAUGAGGAUCACCCAUGUAGAAGGCACGAGCUGAU	5.37	11.2	–	–
GUACCUUAUGAGAAGGCGAUCAUUAAACAUGAUCGAGGAUAUCAUGAAAACAUGAGGAUCACCCAUGUAUGGGUAUUAUGGUAC	–	–	33.6	16.4
AACCUGGUAAAUAAACUCAAUUACAUGAGGAUCACCCAUGUAUAGGAUAUGCAGUGGAAUACACUGCAGAAGGAUACAUCCAGG	18	60.9	–	–
GAUGGAAUAGUCAGGAUAUAAACGUCAGGAUAUGUUUAGAAGGGACAUGAGGAUCACCCAUGUUAAGAUAUGGU	29.9	87.6	–	–

Sequence	apparent Kd [1] [nM]	apparent Kd [2] [nM]	apparent Kd [3] [nM]	apparent Kd [4] [nM]
AUGAGCAACACAGGAUAUCUACGUGACAGAGCGAGAGAAGGGUGGGCCCAUGACUUACAUGAGGAUCACCCAUGUAGCUCCAAA	–	–	39.9	97.2
AGAUUGCAUGAGGAUAUCGUAUUAGAUAUAAUGCGAGAAGGCAUGACAUGAGGAUCACCCAUGUAGUGUGGGUU	55.9	40.2	–	–
GGAUAGGACAGAGGAUAUACGUGCUAGAGAUACUAGCAAAAUUUCCUCACAUGAGGAUCACCCAUGUAGAAGGCUGUACUAUCG	15.2	202	–	–
GGAUAGGACAGAGGAUAUACGUGCUAGAGAUACUAGCAAAAUUUUCUCACAUGAGGAUCACCCAUGUAGAAGGCUGUCCUAUCG	5.08	17.4	–	–
GGGUACAUCGGAGGAUAUCAUGUAAAUACAUGAGGAUCACCCAUGUCGAUGGAGACAUCGGAGGUUGAGAAGGCCGAUGUACCG	–	–	961	18.5
GGAUCGAAUGUGAGGAUAUGCUGGUCCUUGGAUCAGCAGAAGGCACAUGAGGAUCACCCAUGUGACCUAGAUCC	32.7	430	–	–
CGCUCUAUAUAUUUGGCAAGAAUCAGAAGGCGUUACAUGAGGAUCACCCAUGUUUUGUAUAGUAACGAGGAUAUGAUAUGAGCG	13.3	13.3	–	–
AGCUACGUUUCGUAGCAGUGUCAUCGAGAAGGCCUCAUUACAUGAGGAUCACCCAUGUGAGCAUGGGAGGAUAUCGAUGAUACA	–	–	406	129
GCUGACGAUGUAGGAUAUCUCGACGAUAAGUCGAGAGAAGGACAUGAGGAUCACCCAUGUCUCCAAACGUCAGCGAGGAAACUC	16.1	16.4	–	–
GGUCAACAUGAGGAUCACCCAUGUAAGCCAAGGCAAGGAUAUGGGUAUAGGGUACUAGGGUUAGAAGGUGCCAAUA	–	–	144	182
AGCGAACAGGCUAACAUGAGGAUCACCCAUGUGGACUCAUGGUAGGAUAUCGGGAAGGAGGAAACCGAGAAGGGCCGGUGAGCA	–	–	69.8	80.9
AAUAUGAGCUGGUAUAUAAACCUCACAUGAGGAUCACCCAUGUAGGAUAUCAGCACGAUAAGUGCUGAGAAGGACAUCCAGCUC	15.4	17.8	–	–
GUGUACGGAGGAUAUGUAUGGGCAGGCUGACCUGCAGCUUCACAUGAGGAUCACCCAUGUAGAAGGCUGUGCAC	12.1	24.2	–	–
CGCUAGUCAGGAUAUACGAACAUGUCAAAAGACGUGAAGGGACAUGAGGAUCACCCAUGUAGAAGGGACUAGCU	27	182	–	–
AAAUAGCUUGAGGAUAUUGGAUUGGAUUCAGUGCGAGAAGGCAAGACAUGAGGAUCACCCAUGUUGUGUUGGGA	47.2	90	–	–
CUGUUCCGUGUAGGAUAUGCAUAUUCUCAUUAUGCAGAAGGACAUGAGGAUCACCCAUGUAUGUUAUUAUCAUGUGUUACAUGU	31.4	163	–	–
CCGAAUAUGCAGGAUAUCGUAUCGGAAACGAUACGAGAAGGGUAAACAUGAGGAUCACCCAUGUUCCUUAACGG	20.6	22.2	–	–
GGGUACAUCGGAGGAUAUCAUGUAAAUACAUGAGGAUCACCCAUGUCGAUGGAGACAUCGGAGAUUGAGAAGGCCGAUGUACUG	–	–	169	8.5
UACAGCGUAGAUAAUAAUGAUUACAUGAGGAUCACCCAUGUAUAGGAUAUGCAGUGGAAUACACUGCAGAAGGAUACAUCGCUG	17	37	–	–
CUGACGGCAGGAUAUACAUGAGGAUCACCCAUGUAAAUUUUUCGUUUACCUUGACCGUGUAGAAGGGCCCAACC	14.8	14.7	–	–
GUCAGCUCGUGAGGAUAUACAUGUGCUGGAUACAGCACUAUUGAGUUCACAUGAGGAUCACCCAUGUAGAAGGCACGAGCUGAU	15.1	28.1	–	–
